Positions of bridges follow the written chain, without caps; N, C: chain ends. Residues, ends and D or L forms follow the SMILES beside them. *: point of attachment. Biotin = O=C1N[C@H]2[C@H](CS[C@H]2CCCCC(=O)*)N1
How the values were obtained:
[1] = tested on: Aβ1–40 peptide (amyloid aggregation); assay: Thioflavin T amyloid formation assay, Aβ1–40; assay type: biochemical; details: Aβ1–40 50µM + peptide 50µM, 5 days, 37°C, n=3 (Fig 1C)
In short: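 Aβ1–40 (50 µM; stored frozen in DMSO) was mixed with equimolar test peptide (50 µM) and incubated 5 days at 37°C until amyloid formation saturated. Thioflavin T was then added, and signal was read at 490 nm with excitation at 445 nm.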

[2] = tested on: Aβ1–42 peptide (amyloid aggregation); assay: Thioflavin T amyloid formation assay, Aβ1–42; assay type: biochemical; details: Aβ1–42 50µM + peptide 50µM, 5 hours, 37°C, n=3 (Fig 1C)
In short: (§1)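 Aβ1–40 or Aβ1–42 (50 µM) was mixed equimolar with peptide (50 µM) at 37°C until amyloid formation saturated: 5 days for Aβ1–40, 5 hours for Aβ1–42. Time courses set the read point. Thioflavin T was then added and read at 490 nm with excitation at 445 nm. Aβ alone served as positive control; peptide alone was read as background.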

[3] = Self-aggregation of SDPM1 by Thioflavin T; assay type: physicochemical; details: SDPM1 added alone, over time
Aβ1–42 peptide = assay: Amyloid trapping assay, SDS-PAGE and Aβ1–40/42 immunoblot; assay type: biochemical; details: SDS-PAGE/immunoblot after mixing with Aβ1–42 (Fig 1G, 1H)
In short: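 Aβ1–42 (50 µM) incubated with equimolar test peptide (50 µM) or 1:500 immune serum for 5 h at 37°C. A subset of mixtures was boiled in SDS with reducing agent and run on 10–20% Tris-tricine gels, then transferred to nitrocellulose. Blots were blocked in TBST/5% milk and probed with rabbit anti-Aβ1–40/42 at 1:10,000 in TBST/2.5% milk.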

[4] = tested on: low molecular weight Aβ amyloid from COS7 cells transfected with APPswe; assay: Precipitation from APPswe-transfected COS7 lysates; assay type: binding, human; details: COS7 lysate 1mg; antibody 10µg or biotin-SDPM1 50µg (Fig 1I, S1A)
In short: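 COS7 cells grown in DMEM/10% FCS were transfected at 40% confluence with V5-tagged human APP695, wild type or Swedish. At 48 h cells were lysed in 1% NP40/0.1% SDS/deoxycholate/EDTA buffer with protease inhibitors, sonicated and cleared at 16000g. Lysate (1 mg) was incubated overnight at 4°C with antibody (10 µg) or biotinylated peptide (50 µg), the latter captured on streptavidin agarose. Precipitates were analysed by SDS-PAGE and Aβ immunoblot.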

SDPM1 / SDPM2 peptide = assay: Serum antibody titer to SDPM1/SDPM2 after immunization; assay type: in vivo, mouse; details: for SDPM1-specific antibody titer (SDPM1 minus SDPM2 titer): average, SEM, n=7–12 animals (Fig 2A); for antibody titers to SDPM1 and SDPM2: young (5 to 12 months), end of experiment (S2A)
Aβ amyloid = assay: Serum antibody titer to Aβ amyloid after immunization; assay type: in vivo, mouse; details: for Aβ amyloid antibody titer: young, significant vs Mock (Fig 2C)
[5] = tested on: fibrillar Aβ amyloid plaques in APPswePSEN1(A246E) mouse brain; assay: Amyloid plaque burden, number and area; assay type: in vivo
[6] = tested on: Aβ1–40/1–42 in APPswePSEN1(A246E) mouse brain; assay: Aβ1–40/1–42 immunostaining of brain; assay type: in vivo; details: for Aβ1–40/42 immunostaining signal, % of control: young, with adjuvant
In short: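 After monthly s.c. streptavidin-peptide conjugate immunization with adjuvant, brains were collected after PBS exsanguination and bisected, then snap-frozen or fixed overnight in 2% paraformaldehyde. Some sagittal sections were pretreated with 90% formic acid for 4 min. Sections were blocked 2 h in 10% goat serum, given rabbit anti-Aβ1–40/42 overnight at 4°C, then Cy3 secondary for 1 h. Eight to twelve sections 80 µm apart were imaged at 10X with a fixed threshold.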

[7] = tested on: Aβ1–40 in APPswePSEN1(A246E) mouse brain; assay: Aβ1–40 brain peptide level; assay type: in vivo; details: with adjuvant
In short: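 Transgenic mice received monthly subcutaneous injections of biotinylated test peptide (100 µg) conjugated overnight at 4°C to 25 µg streptavidin in TBS, emulsified 1:1 with adjuvant. TiterMax Gold was used first, then Freund's incomplete. Schedules ran 5–12 months (8 injections) or 12–18 months (7). Mock controls got TBS plus adjuvant. Brain Aβ1–40 ELISA was read at 450 nm against peptide standard curves and reported as µg/g wet brain weight.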

[8] = tested on: Aβ1–42 in APPswePSEN1(A246E) mouse brain; assay: Aβ1–42 brain peptide level; assay type: in vivo; details: with adjuvant
[9] = tested on: Aβ amyloid species in APPswePSEN1(A246E) cortex; assay: Aβ/APP immunoblot of soluble cortex fraction; assay type: in vivo, mouse; details: immunoblot (Fig 3G)
APPswePSEN1(A246E) mice = assay: Morris water maze; assay type: in vivo, mouse
[10] = tested on: APPswePSEN1(A246E) mouse brain; assay: Brain inflammation immunostaining; assay type: in vivo; details: young and old; for reduction of CD68 immunostaining: significant (Fig 5D); for GFAP staining signal: with adjuvant (Fig 5C); for Iba1 staining signal: with adjuvant (Fig 5E)
[11] = tested on: monovalent Aβ1–40 peptide; details: ref Kang et al., 2003; cited from earlier work
[12] = tested on: monovalent Aβ1–42 peptide; details: ref Kang et al., 2003; cited from earlier work
[13] = tested on: amyloid plaques in AD brain; details: ref Kang et al., 2003; cited from earlier work
[14] = tested on: Aβ amyloid (Aβ1–40 or Aβ1–42); assay: Thioflavin T amyloid formation assay, Aβ form not distinguished; assay type: biochemical; details: peptide 50µM + Aβ1–40 or Aβ1–42 50µM, 37°C, n=3 (Fig 1C)
In short: as §1

[15] = old, in most instances (Fig 3D–F)
[16] = young, in all instances, n=7–12 animals (Fig 3A–C)
[17] = young, soluble and insoluble, cortex, hippocampus (Fig 3A, B)

For CC(C)C[C@@H]1NC(=O)[C@H](CCCNC(=N)N)NC(=O)[C@H](Cc2c[nH]c3ccccc23)NC(=O)[C@H](CCCNC(=N)N)NC(=O)CNC(=O)CNC(=O)[C@H](CCCCN)NC(=O)CNC(=O)[C@H](Cc2c[nH]c3ccccc23)NC(=O)[C@H](CC(=O)O)NC(=O)[C@@H](NC(=O)[C@H](CCC(=O)O)NC(=O)[C@H](C)NC(=O)CCCC[C@@H]2SC[C@@H]3NC(=O)N[C@@H]32)CSSC[C@@H](C(=O)NCC(=O)N2CCC[C@H]2C(=O)O)NC(=O)[C@H](C)NC(=O)[C@H](CCC(=O)O)NC(=O)[C@H]([C@@H](C)O)NC(=O)[C@H](CCCCN)NC(=O)CNC(=O)[C@H](CO)NC(=O)[C@H](C)NC(=O)CNC(=O)[C@@H]2CCCN2C(=O)[C@H](Cc2c[nH]c3ccccc23)NC1=O [SDPM1] (Biotin-AECDWGKGGRWRLWPGASGKTEACGP-OH; disulfide 3-24; C-terminus assumed), the “inhibition of amyloid aggregation” value [1] was “over 60%”, the “inhibition of amyloid aggregation” value [2] was “over 60%” and the “Thioflavin T signal of peptide alone (amyloid self-formation)” value [3] was “did not lead to development of increased Thioflavin T signal over time”. For the same molecule, the “effect on high MW Aβ aggregate formation” value (Aβ1–42 peptide) was “reduced formation of high molecular weight (MW) Aβ aggregates”, the “size of trapped Aβ forms (trimers and tetramers)” value (Aβ1–42 peptide) was 12–16 kDa and the “precipitation of low MW Aβ amyloid from APPswe cells” value [4] was “tetramer Aβ amyloid precipitated from APPswe-transfected cells”. For the same molecule, the “SDPM1-specific antibody titer (SDPM1 minus SDPM2 titer)” value (SDPM1 / SDPM2 peptide; old (12 to 18 months), with adjuvant) was 29 ± 6 µg/mL, the predominant antibody subtype (SDPM1 / SDPM2 peptide; with adjuvant, young and old (Fig 2B)) was “IgG1” and the “antibody titers to SDPM1 and SDPM2” value (SDPM1 / SDPM2 peptide; without adjuvant) was 2 to 15 µg/mL. The “antibody titers to SDPM1 and SDPM2 vs without adjuvant” value (SDPM1 / SDPM2 peptide; young, with adjuvant (S2A)) was “increased titers to SDPM1 and SDPM2”, the “SDPM1 titers relative to SDPM2 titers” value (SDPM1 / SDPM2 peptide; young, without adjuvant (S2A)) was “increased SDPM1 titers relative to SDPM2” and the “SDPM1-specific antibody titer (SDPM1 minus SDPM2 titer)” value (SDPM1 / SDPM2 peptide; young, without adjuvant) was 5 ± 1 µg/mL. The “Aβ amyloid (Aβ1–40/42) antibody titer” value (Aβ amyloid; old, with adjuvant, Mock 11±6µg/mL, did not reach statistical significance (Fig 2C)) was 23 ± 7 µg/mL, the “Aβ amyloid antibody titer” value (Aβ amyloid; with adjuvant, Mock 5±2µg/mL) was 21 ± 7 µg/mL and the “Aβ amyloid antibody titer” value (Aβ amyloid; without adjuvant, Mock 1±1 µg/mL) was 5 ± 1 µg/mL. The “Thioflavin S staining of fibrillar amyloid (images)” value ([5]; hippocampus and cortex (Fig 2D, S3–4), similar with Congo Red (not shown)) was “dramatically reduced”, the “amyloid plaque burden, plaque number, plaque area, Thioflavin S staining” value ([5]; old, s.c. once a month with adjuvant, 12 to 18 months (Fig 2E–G, S2B)) was “highly significant reductions in amyloid plaque burden, plaque number, plaque area, and Thioflavin S staining” and the “Aβ1–40/42 immunostaining signal, % of control” value ([6]; cortex) was 25±6%. For the same molecule, the “Aβ1–40/42 immunostaining signal, % of control” value ([6]; hippocampus) was 14±3%, the “Aβ1–40/42 staining signal” value ([6]; old, with adjuvant (S2C)) was “also reduced in old mice” and the “reduction in Aβ1–40 peptide level” value [7, 15] was “greater than 50%”. For the same molecule, the “Aβ1–40 cerebellum level” value ([7]; young, cerebellum (Fig 3C)) was “significantly reduced”, the “reduction in Aβ1–40 peptide level” value [7, 16] was “greater than 50%” and the “Aβ1–40 brain level, significance of reduction” value [7, 17] was “significant reduction in both soluble and insoluble Aβ1–40 and Aβ1–42”. For the same molecule, the “reduction in Aβ1–42 peptide level” value [8, 15] was “greater than 50%”, the “reduction in Aβ1–42 peptide level” value ([8]; old, insoluble fraction, cortex (Fig 3D)) was 65–75% and the “reduction in Aβ1–42 peptide level” value ([8]; old, insoluble fraction, hippocampus (Fig 3E)) was 65–75%. For the same molecule, the “reduction in Aβ1–42 peptide level” value [8, 16] was “greater than 50%”, the “Aβ1–42 brain level, significance of reduction” value [8, 17] was “significant reduction in both soluble and insoluble Aβ1–40 and Aβ1–42” and the “high and low MW Aβ amyloid species” value [9] was “large reductions in both high and low MW Aβ amyloid species”. For the same molecule, the escape latency (APPswePSEN1(A246E) mice; old (12 to 18 mo), with adjuvant (Fig 4D)) was “no improvement”, the probe test (APPswePSEN1(A246E) mice; old (12 to 18 mo), with adjuvant (Fig 4E)) was “no improvement” and the “probe test, time in platform quadrant” value (APPswePSEN1(A246E) mice; young (5 to 12 mo), with adjuvant (Fig 4B)) was “improved significantly compared to controls, spending almost the same amount of time in the appropriate quadrant as WT animals”. The “reduction of CD68 immunostaining” value ([10]; cortex, with adjuvant) was ≥ 50%, the “reduction of CD68 immunostaining” value ([10]; hippocampus, with adjuvant) was ≥ 50% and the GFAP staining signal [10] was “no significant changes”. The Iba1 staining signal [10] was “no significant changes”, the “CD3, CD4, CD8, B220 brain parenchymal staining” value ([10]; with adjuvant, not shown) was “no evidence for brain parenchymal staining” and the “binding to monovalent Aβ1–40 peptide” value [11] was “does not bind monovalent Aβ1–40 or Aβ1–42 peptide”. The “binding to monovalent Aβ1–42 peptide” value [12] was “does not bind monovalent Aβ1–40 or Aβ1–42 peptide” and the “binding to amyloid plaques in AD brain” value [13] was “most efficacious in binding amyloid plaques in AD brain”.

In the case of DWGKGGRWRLWPGASGKTEA [SDPM2], the “Thioflavin T signal decrease” value [14] is reported as “no significant decrease in Thioflavin T signal”, the “effect on high MW Aβ aggregate formation” value (Aβ1–42 peptide) is reported as “had no effect on Aβ amyloid formation in vitro” and the SDPM1-specific antibody titers (SDPM1 / SDPM2 peptide; any condition (Fig 2A)) is reported as “never showed SDPM1-specific antibody titers under any conditions”. The “antibody titers to SDPM1 and SDPM2” value (SDPM1 / SDPM2 peptide; without adjuvant) was 2 to 15 µg/mL, the “Aβ staining levels vs mock-immunized” value ([6]; S2C) was “not significantly reduced, though it trended downward compared to mock-immunized animals” and the GFAP staining signal [10] was “no significant changes”. For the same molecule, the Iba1 staining signal [10] was “no significant changes”.

Source: publication PMC2913404 (Neurobiology of disease, 2010)
